What all share (type): functional
One assay relates to LOX IMVI. The experiment in a line: Cytotoxicity against human LOXIMVI cells assessed as cell growth at 10 uM after 48 hrs by SRB assay relative to control. Particulars: read-out: Activity. The gist of the method:
(§1)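 This was the NCI primary screen, with compound added once at 10⁻⁵ M and cultures incubated for 48 h. The endpoint was sulforhodamine B protein staining. Results are expressed as percent growth of treated cells relative to untreated control cells.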
On the technique in general: In SRB staining, fixed cells bind dye roughly in proportion to their protein.

Another assay has as its system RPMI-8226. The experiment in a line: Cytotoxicity against human RPMI8226 cells assessed as cell growth at 10 uM after 48 hrs by SRB assay relative to control. Particulars: RPMI-8226, 48 h, read-out: Activity. The gist of the method:
as §1

Another assay relates to K562. The experiment in a line: Cytotoxicity against human K562 cells assessed as cell growth at 10 uM after 48 hrs by SRB assay relative to control. Particulars: K562, 48 h, read-out: Activity. The procedure, abridged:
as §1

Another assay concerns SR. The experiment in a line: Cytotoxicity against human SR cells assessed as cell growth at 10 uM after 48 hrs by SRB assay relative to control. Particulars: read-out: Activity. The gist of the method: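 Single-dose NCI screen: compound at 10⁻⁵ M added to tumor cell cultures and incubated for 48 h. The SRB protein-binding dye end point was read spectrophotometrically. Results are percent growth of treated cells relative to untreated controls.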

The structures appear in SMILES notation.

As to `COc1ccc(C2CC(c3ccccc3)=NN2C(=O)/C=C2\SC(=O)NC2=O)cc1` (centres undefined), the growth at 10 µM in the assay with LOX IMVI came to 55.7%; in the assay with RPMI-8226, 58.9%; in the assay with K562, 58.2%; in the assay with SR, 39.1%.
